For one assay, the species on record is Rattus norvegicus. Put plainly: animal or person. Format: functional. The conditions noted are these: 5 min.
Assay [1] deals with T1, Serotonin 3 (5-HT3) receptor (Rattus norvegicus, UniProt P35563+Q9JJ16).
T1 sequence (P35563 whole entry): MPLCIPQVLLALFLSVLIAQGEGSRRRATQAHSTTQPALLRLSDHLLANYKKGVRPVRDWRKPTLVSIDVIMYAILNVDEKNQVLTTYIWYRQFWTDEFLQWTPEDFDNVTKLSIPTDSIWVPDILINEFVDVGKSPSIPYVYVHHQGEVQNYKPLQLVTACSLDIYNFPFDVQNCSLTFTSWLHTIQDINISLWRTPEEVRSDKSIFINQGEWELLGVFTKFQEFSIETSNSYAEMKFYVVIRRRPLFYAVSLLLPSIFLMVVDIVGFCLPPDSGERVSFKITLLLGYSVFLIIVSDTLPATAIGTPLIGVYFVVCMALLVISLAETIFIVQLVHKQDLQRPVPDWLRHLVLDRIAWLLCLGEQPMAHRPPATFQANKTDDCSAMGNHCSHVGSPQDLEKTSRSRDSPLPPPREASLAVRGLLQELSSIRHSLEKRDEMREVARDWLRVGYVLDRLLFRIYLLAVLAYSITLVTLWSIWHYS
T1 sequence (Q9JJ16 whole entry): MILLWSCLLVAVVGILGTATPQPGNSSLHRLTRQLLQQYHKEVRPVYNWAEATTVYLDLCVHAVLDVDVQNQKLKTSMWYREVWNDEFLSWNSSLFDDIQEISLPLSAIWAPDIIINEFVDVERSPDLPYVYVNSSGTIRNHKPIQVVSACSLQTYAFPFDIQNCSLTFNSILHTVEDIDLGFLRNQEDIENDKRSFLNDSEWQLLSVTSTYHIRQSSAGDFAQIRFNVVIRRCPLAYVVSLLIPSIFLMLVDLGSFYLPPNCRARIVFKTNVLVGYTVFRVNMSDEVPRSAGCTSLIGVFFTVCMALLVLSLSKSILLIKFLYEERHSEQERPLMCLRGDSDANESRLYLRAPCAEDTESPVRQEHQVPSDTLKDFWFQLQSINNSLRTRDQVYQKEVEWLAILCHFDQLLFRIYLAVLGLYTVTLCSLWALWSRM
Nature of the assay: Compound was evaluated for its ability to displace [3H]quipazine binding to 5-hydroxytryptamine 3 receptor sites in NG 108-15. Format: protein-complex assay.

The target in assay [2] is Serotonin 3 (5-HT3) receptor (Rattus norvegicus) (UniProt P35563+Q9JJ16). Nature of the assay: Inhibition of 5-HT induced bradycardia [Benzold-Jarisch (BJ) reflex test] in rats at 5 min administered intravenously. In kind it is functional. In short, it runs like this:
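Male Wistar rats (230–330 g) under urethane (1.25 g/kg ip), tracheal cannula. Blood pressure taken from the left carotid, heart rate from the pressure trace. Compounds given iv via jugular vein. Bezold-Jarisch reflex evoked by bolus iv 5-HT 30 μg/kg, with challenges every 12 min. ED50 is the dose halving 5-HT bradycardia, by linear regression, 4 rats.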

Assay [3] addresses T1, Serotonin 3 (5-HT3) receptor. Nature of the assay: Ability to displace [3H]quipazine binding to 5-hydroxytryptamine 3 receptor sites in NG 108-15. Format: protein-complex assay. In short, it runs like this:
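Membranes from 3 × 10^6 NG 108-15 cells in 20 mM Tris-HCl pH 7.5 with 154 mM NaCl. Incubated with 2 nM [3H]quipazine and varying test concentrations, 37 °C for 60 min. Stopped with ice-cold buffer, then GF/C filtration and scintillation counting. Nonspecific binding defined with 10 μM MDL 72222. […] Mean ± SEM, n = 3.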

ED50 and Ki data for 35 compounds are collected here from ChEMBL document CHEMBL1125569, “5-HT3 receptor antagonists. 1. New quinoline derivatives” (J Med Chem, 1992).

pKi: −log10 of the molar value.

In the assay listed under Rattus norvegicus, `CN1C2CCC1CC(OC(=O)c1cc(O)nc3ccccc13)C2` (stereo not drawn) had an ED50 of 0.017 mg/kg. For the same compound, in assay [1], the pKi was 8.36.

With `CCCCOc1cc(C(=O)OC2CC3CCC(C2)N3C)c2ccccc2n1` (stereo not drawn), the ED50 in assay [2] worked out at 0.2 mg/kg. The same compound showed a pKi in assay [3] of 9.41. For `CN1C2CCC1CC(NC(=O)c1cc(O)nc3ccccc13)C2` (stereo not drawn), the pKi in assay [3] is below 7.00.

The compound `CN1C2CCC1CC(NC(=O)c1cc(=O)n(-c3ccccc3)c3ccccc13)C2` (stereo not drawn) had a pKi in assay [3] of 7.20. As for `CC(C)Oc1cc(C(=O)OC2CC3CCC(C2)N3C)c2ccccc2n1` (stereo not drawn), it took a dose of 1.62 mg/kg to reach the 50% effect level in assay [2] (ED50). This compound had a pKi in assay [3] of 9.51. In turn, `CCCCn1c(=O)cc(C(=O)OC2CC3CCC(C2)N3C)c2ccccc21` (stereo not drawn) came in with an ED50 in assay [2] of 0.041 mg/kg. In assay [3], this compound gave a pKi of 9.17. For the compound `CN1C2CCC1CC(OC(=O)c1cc(=O)n(Cc3ccccc3)c3ccccc13)C2` (stereo not drawn), the pKi in assay [3] was 8.89.

In assay [2], `CC(C)COc1cc(C(=O)OC2CC3CCC(C2)N3C)c2ccccc2n1` (stereo not drawn) had an ED50 of 0.24 mg/kg. Also, in assay [3], the negative-log Ki (pKi) was 9.36. Consider `CCCCCn1c(=O)cc(C(=O)OC2CC3CCC(C2)N3C)c2ccccc21` (stereo not drawn), for which the 50% effect level in assay [2] (ED50) was put at a dose of 0.059 mg/kg. In assay [3], this compound had a pKi of 9.02. For `CCOc1cc(C(=O)OC2CC3CCC(C2)N3C)c2ccccc2n1` (stereo not drawn) the same measures were 0.07 mg/kg and 9.06. `CCCCn1c(=O)cc(C(=O)OC2CC3CCC(C2)N3C)c2cc(C)ccc21` (stereo not drawn) had a pKi in assay [3] of 7.36.

For `CCCn1c(=O)cc(C(=O)OC2CC3CCC(C2)N3C)c2ccccc21` (stereo not drawn), in assay [2], the median effective dose (ED50) stood at 0.33 mg/kg. The same compound showed a pKi in assay [3] of 9.35. Compound `CN1C2CCC1CC(OC(=O)c1cc(=O)n(-c3ccccc3)c3ccccc13)C2` (stereo not drawn) yielded an ED50 in assay [2] of 0.044 mg/kg. The pKi in assay [3] is 9.29. The compound `CN1C2CCC1CC(OC(=O)c1ccnc3ccccc13)C2` (stereo not drawn) had a pKi in assay [1] of 8.15. In turn, `CCn1c(=O)cc(C(=O)OC2CC3CCC(C2)N3C)c2ccccc21` (stereo not drawn) returned an ED50 in assay [2] of 0.022 mg/kg. Further, the pKi in assay [3] was 8.96.

`CN1C2CCC1CC(NC(=O)c1ccnc3ccccc13)C2` (stereo not drawn) gave a pKi in assay [3] below 7.00. In assay [2], `CN1C2CCC1CC(OC(=O)c1cc(=O)n(C)c3ccccc13)C2` (stereo not drawn) had an ED50 of 0.18 mg/kg. In assay [3], this compound showed a pKi of 8.59. In turn, `CCCCn1c(=O)c(CC)c(C(=O)NC2CC3CCC(C2)N3C)c2ccccc21` (stereo not drawn) gave a pKi in assay [3] below 7.00. `CCCCOc1cc(C(=O)NC2CC3CCC(C2)N3C)c2ccccc2n1` (stereo not drawn): in assay [3], the pKi is 7.72. Compound `CCCOc1cc(C(=O)OC2CC3CCC(C2)N3C)c2ccccc2n1` (stereo not drawn) returned an ED50 in assay [2] of 6.78 mg/kg. This compound also gave a negative logarithm of the Ki (pKi) in assay [3] of 9.49. In assay [3], `CC(C)Oc1cc(C(=O)NC2CC3CCC(C2)N3C)c2ccccc2n1` (stereo not drawn) had a pKi of 7.28. `CCCCCCn1c(=O)cc(C(=O)OC2CC3CCC(C2)N3C)c2ccccc21` (stereo not drawn) had a pKi in assay [3] of 8.96. As for `CCCCCCOc1cc(C(=O)OC2CC3CCC(C2)N3C)c2ccccc2n1` (stereo not drawn), it took a dose of 7.68 mg/kg to reach the 50% effect level in assay [2] (ED50). In addition, the pKi in assay [3] was 8.49. In turn, `Cc1nccn1CC1CCc2c(c3ccccc3n2C)C1=O` (stereo not drawn) [ONDANSETRON] displayed an ED50 in the assay filed under Rattus norvegicus of 0.021 mg/kg. For the compound `CCCCCOc1cc(C(=O)OC2CC3CCC(C2)N3C)c2ccccc2n1` (stereo not drawn), the ED50 in assay [2] worked out at 1.13 mg/kg. For the same compound, the pKi in assay [3] is 9.07. `CCCn1c(=O)cc(C(=O)NC2CC3CCC(C2)N3C)c2ccccc21` (stereo not drawn) had a pKi in assay [3] of 7.17. Still for that read-out and setting: then `CCCCN1C(=O)CC(C(=O)OC2CC3CCC(C2)N3C)c2ccccc21` (stereo not drawn), with 8.06. Regarding `COc1cc(C(=O)OC2CC3CCC(C2)N3C)c2ccccc2n1` (stereo not drawn), the ED50 in assay [2] worked out at 5.64 mg/kg. Also, in assay [3], the negative logarithm of the Ki (pKi) is 9.24.

With `CN1C2CCC1CC(NC(=O)c1cc(=O)n(C)c3ccccc13)C2` (stereo not drawn), the pKi in assay [3] is below 7.00. Same read-out and setting: as for `CCCCn1c(=O)cc(C(=O)NC2CC3CCC(C2)N3C)c2ccccc21` (stereo not drawn), the figure is 7.22. Same read-out and setting: as for `CCCCn1c(=O)c(CC)c(C(=O)OC2CC3CCC(C2)N3C)c2ccccc21` (stereo not drawn), the figure is 6.80. Compound `CC(C)Cn1c(=O)cc(C(=O)OC2CC3CCC(C2)N3C)c2ccccc21` (stereo not drawn) came in with an ED50 in assay [2] of 0.069 mg/kg. Moreover, the pKi in assay [3] was 9.33. On to `CC(C)CCn1c(=O)cc(C(=O)OC2CC3CCC(C2)N3C)c2ccccc21` (stereo not drawn), for which the median effective dose (ED50) in assay [2] was 0.059 mg/kg. Further, the pKi in assay [3] was 8.82. Take `CCCOc1cc(C(=O)NC2CC3CCC(C2)N3C)c2ccccc2n1` (stereo not drawn): in assay [3], the pKi is 7.38. In assay [2], `CC(C)n1c(=O)cc(C(=O)OC2CC3CCC(C2)N3C)c2ccccc21` (stereo not drawn) had an ED50 of 0.081 mg/kg. In addition, in assay [3], the pKi was 10.49.
